Published values collected from several papers.
Lines come from different studies, so protocols differ.
Target: Prostaglandin G/H synthase 1 (PTGS1, Ovis aries, UniProt P05979)
Read-out: enzyme activity
Action: inhibitor
Residues used in one study (P05979 25-600): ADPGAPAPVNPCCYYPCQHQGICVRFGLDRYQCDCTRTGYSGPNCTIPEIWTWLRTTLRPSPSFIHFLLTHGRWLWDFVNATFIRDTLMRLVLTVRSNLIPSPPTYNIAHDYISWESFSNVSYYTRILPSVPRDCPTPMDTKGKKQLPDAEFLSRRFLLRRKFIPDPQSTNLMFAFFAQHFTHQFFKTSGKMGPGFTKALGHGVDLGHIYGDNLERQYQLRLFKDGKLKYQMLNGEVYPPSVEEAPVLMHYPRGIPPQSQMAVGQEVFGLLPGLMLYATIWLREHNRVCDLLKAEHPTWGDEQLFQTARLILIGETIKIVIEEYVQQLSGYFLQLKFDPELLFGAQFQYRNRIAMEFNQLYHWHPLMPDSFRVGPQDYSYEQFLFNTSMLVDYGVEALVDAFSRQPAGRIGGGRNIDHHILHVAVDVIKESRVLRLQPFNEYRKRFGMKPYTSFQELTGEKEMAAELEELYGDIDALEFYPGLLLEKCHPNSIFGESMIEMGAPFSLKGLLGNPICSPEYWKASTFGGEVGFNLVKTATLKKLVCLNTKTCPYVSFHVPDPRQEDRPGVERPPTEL

| Compound | technique | IC50 [µM] |
| --- | --- | --- |
| Cc1cccn2c(Nc3ccc(F)cc3)c(-c3ccc(S(C)(=O)=O)cc3)nc12 | fluorescence | 31.5 |
| COc1ccc(-c2nn(-c3ccc(S(C)(=O)=O)cc3)cc2/C=N/N=c2\[nH]c(-c3ccc(Br)cc3)cs2)cc1 |  | 62.7 |
| Cc1ccc(/C=C2\C=C(CC(=O)O)c3cc(F)ccc32)cc1 |  | 3.2 |
| COc1ccccc1-c1ccc([N+](=O)[O-])cc1 | absorbance | 8.79 |
| C[C@@H]1O[C@@H](OC[C@H]2O[C@@H](Oc3c(-c4ccc(O)cc4)oc4cc(O)cc(O)c4c3=O)[C@H](O[C@@H]3O[C@H](CO)[C@@H](O)[C@H](O)[C@H]3O)[C@@H](O)[C@@H]2O)[C@H](O)[C@H](O)[C@H]1O | absorbance | 12.9 |
| CS(=O)(=O)c1ccc(-c2nc3ccccn3c2Nc2ccc(Cl)cc2)cc1 | fluorescence | 34.3 |
| O=C(O)CC1=C/C(=C\c2cccc(-c3ccc(F)cc3)n2)c2ccc(F)cc21 |  | 9.3 |
| Cc1ccc(-c2nn(-c3ccc(S(C)(=O)=O)cc3)cc2/C=N\N=c2/[nH]c(-c3ccc([N+](=O)[O-])cc3)cs2)cc1 |  | 49.6 |
| CS(=O)(=O)c1ccc(-c2nc3ccccn3c2Nc2ccc(F)cc2)cc1 | fluorescence | 23.8 |
| NS(=O)(=O)c1ccc(-c2ncc(Cl)cc2-c2nc3ccccc3s2)cc1 | absorbance | > 100 |
| COc1ccc(Nc2c(-c3ccc(S(C)(=O)=O)cc3)nc3c(C)cccn23)cc1 | fluorescence | 30 |
| CSc1ccc(/C=C2\C=C(CC(=O)NS(=O)(=O)c3ccc(C(F)(F)F)cc3)c3cc(F)ccc32)cc1 |  | 3.9 |
| Cc1cccc2nc(-c3ccc(S(C)(=O)=O)cc3)c(Nc3ccc(Cl)cc3)n12 | fluorescence | 27.1 |
| Cc1ccc(-c2nc3ccccc3s2)c(-c2ccc(S(C)(=O)=O)cc2)c1 | absorbance | > 100 |
| Cc1ccc(Nc2c(-c3ccc(S(C)(=O)=O)cc3)nc3ccccn23)cc1 | fluorescence | 23.1 |
| COc1ccc(F)c(-c2ccccc2F)c1 | absorbance | 9.98 |
| CC(C(=O)O)c1cccc(C(=O)c2ccccc2)c1 (stereo not drawn) |  | 0.05 |
| COc1ccccc1-c1cccc([N+](=O)[O-])c1F | absorbance | 9.34 |
| CC(C)Cc1ccc(-c2nn(-c3ccc(S(C)(=O)=O)cc3)cc2/C=N\N=C2/NC(=O)CS2)cc1 |  | 19.7 |
| Cc1ccn2c(Nc3ccc(F)cc3)c(-c3ccc(S(C)(=O)=O)cc3)nc2c1 | fluorescence | 33.6 |
| COc1ccc(-c2nn(-c3ccc(S(C)(=O)=O)cc3)cc2C=N/N=c2\[nH]c(-c3ccc([N+](=O)[O-])cc3)cs2)cc1 |  | 23.2 |
| O=[N+]([O-])c1ccc(-c2ccccc2F)cc1 | absorbance | 10.1 |
| CS(=O)(=O)c1ccc(-n2cc(/C=N/N=c3\[nH]c(-c4ccc(Br)cc4)cs3)c(-c3ccc(Br)cc3)n2)cc1 |  | 9.42 |
| CS(=O)(=O)c1ccc(-c2ncc(Cl)cc2-c2nc3ccccc3s2)cc1 | absorbance | > 100 |
